TRPC4 potent: positive allosteric modulators of TRPC4, primary screen, cell-based, mouse TRPC4beta, HEK293 mu-opioid, Fluo-4 calcium. AID 2227, 2009. B-score at 10 µM. 310,000 tested, 0.42% active. DAMGO EC20, Fluo-4 Ca2+ flux; active compounds read high. Short transient receptor potential channel 4 (Mus musculus), Q9QUQ5;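 active means B-score of calcium response area above 5 SD of library B-scores, with initial fluorescence ratio within 5 SD of library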;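 further: B-score of integrated fluorescence ratio over time as area under calcium response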
TRPC4 act: activators of mouse TRPC4 channel, primary screen, Fluo4 calcium, HEK293 TRPC4beta/mu-opioid cells. Short transient receptor potential channel 4 (Mus musculus), Q9QUQ5. Fluo4 calcium fluorescence; active compounds read high. B-score at 10 µM. 310,000 tested, 0.49% active. AID 2237, 2010;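 active means B-score above 5 SD of library B-scores, and initial fluorescence ratio not above library mean plus 5 SD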;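 further: positive B-score marks a calcium rise read as TRPC4 activation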
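Assay system: HEK293 cells stably co-expressing mouse TRPC4beta and mu-opioid receptor / Timing: Fluo4 dye loading 45 min at room temperature, 110 s recording / Signal: Fluo4 calcium-sensitive dye fluorescence, kinetic, 1 Hz baseline / Read-out: integrated baseline-normalised fluorescence ratio, converted to per-well B score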
TRPC4 inh: inhibitors of mouse TRPC4 channel, primary screen, Fluo4 calcium, HEK293 TRPC4beta/mu-opioid cells; DAMGO-evoked Fluo4 calcium flux; active compounds read low; 300,000 tested, 0.39% active; Short transient receptor potential channel 4 (Mus musculus), Q9QUQ5; B-score at 10 µM;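 active means B-score over 3 SD under the library average, no early fluorescence shift, positive overall ratio signal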
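Signal: kinetic Fluo4 fluorescence imaging of calcium influx. Material: stable TRPC4beta/mu-opioid receptor HEK293 cells. Probe or stimulus: DAMGO in two steps, submaximal then maximal.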
TRPC6 inhibitor: mouse TRPC6 channel inhibitors, primary screen, cell-based, HEK293, membrane potential dye; ACh-evoked depolarization; active compounds read low; B-score at 10 µM; 310,000 tested, 1.1% active; AID 2553, 2010;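 active means B-score under library mean minus 3 SD, initial fluorescence not abnormally high, positive integrated signal ratio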;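 further: B-score derived from integrated fluorescence ratio over the kinetic read; more negative B-score means stronger inhibition of depolarization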
Target sequence (Q61143 whole entry, looked up): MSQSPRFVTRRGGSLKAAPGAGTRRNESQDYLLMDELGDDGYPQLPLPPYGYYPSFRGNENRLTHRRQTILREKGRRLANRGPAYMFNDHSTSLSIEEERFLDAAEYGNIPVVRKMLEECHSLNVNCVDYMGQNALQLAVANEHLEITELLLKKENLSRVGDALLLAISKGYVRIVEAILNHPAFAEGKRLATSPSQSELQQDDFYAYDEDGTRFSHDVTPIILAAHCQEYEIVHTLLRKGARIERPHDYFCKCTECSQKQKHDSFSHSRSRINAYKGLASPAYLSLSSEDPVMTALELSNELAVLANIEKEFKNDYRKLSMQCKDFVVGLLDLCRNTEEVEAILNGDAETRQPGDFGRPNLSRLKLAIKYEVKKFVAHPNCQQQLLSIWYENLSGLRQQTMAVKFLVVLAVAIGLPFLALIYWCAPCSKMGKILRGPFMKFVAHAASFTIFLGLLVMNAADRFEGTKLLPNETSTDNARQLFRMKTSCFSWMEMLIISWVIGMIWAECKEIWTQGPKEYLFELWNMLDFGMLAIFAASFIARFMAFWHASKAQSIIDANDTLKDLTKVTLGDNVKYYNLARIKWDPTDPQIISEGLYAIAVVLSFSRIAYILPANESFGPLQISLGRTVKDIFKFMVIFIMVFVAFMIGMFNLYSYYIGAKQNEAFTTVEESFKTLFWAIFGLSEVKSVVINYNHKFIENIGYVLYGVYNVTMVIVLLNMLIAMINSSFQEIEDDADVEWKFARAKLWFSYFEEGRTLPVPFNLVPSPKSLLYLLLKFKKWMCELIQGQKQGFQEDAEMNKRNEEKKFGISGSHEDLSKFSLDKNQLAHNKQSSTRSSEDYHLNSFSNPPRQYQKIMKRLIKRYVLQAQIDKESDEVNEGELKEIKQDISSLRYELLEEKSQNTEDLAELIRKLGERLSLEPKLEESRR
TRPC6 activator: mouse TRPC6 channel activators, primary screen, cell-based, HEK293, membrane potential dye. HEK293-TRPC6 membrane potential dye fluorescence; active compounds read high. B-score at 10 µM. 310,000 tested, 0.13% active. AID 2550, 2010;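 active means B-score of the integrated fluorescence ratio above library mean plus 3 SD, and starting fluorescence ratio within library mean plus 5 SD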;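 further: higher score means more depolarization so channel activation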
TRPC4 spec 2: second selectivity test of TRPC6 inhibitors: effect on mouse TRPC4. shares compounds with TRPC6 inhibitor. HEK293 TRPC4/MOR, membrane potential dye fluorescence; channel activated by saturating DAMGO dose. inhibition, % at 10 µM. 920 tested, 42% active;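 active means compounds whose fluorescence signal differed from control wells by over 3 SD, either direction, in both duplicate plates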
TRPC4 spec: mouse TRPC4 modulation by TRPC6 hits, confirmation, selectivity assay for TRPC6 inhibitor project, cell-based, HEK293 TRPC4/mu-opioid, membrane potential dye. 920 tested, 61% active. activity change, negative = inhibition, % at 10 µM. membrane potential fluorescence. shares compounds with TRPC6 inhibitor. AID 2777, 2010;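 active means rise or fall in signal beyond 3 SD of buffer-only wells in both replicate plates, either sign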;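 further: integrated kinetic ratio of fluorescence range over baseline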
HEK293 MPD ctr 2-1: nonspecific membrane potential effects, parental HEK293, confirmation, counter-screen for TRPC6 inhibitor project, cell-based, second counter screen | signal change vs control, % at 10 µM | shares compounds with TRPC6 inhibitor | parental HEK293 membrane potential dye fluorescence; maximal acetylcholine challenge after compound addition | 920 tested, 31% active | AID 2779, 2010;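 active means membrane potential signal moving either way by over 3 SD of the maximum-effect control, in both duplicate plates, meaning non-specific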
HEK293 MPD ctr-1: membrane potential modulation in parental HEK293, confirmation, counter-screen for TRPC6 inhibitor project, cell-based. parental HEK293 membrane potential dye fluorescence. membrane potential signal change, % at 10 µM. 920 tested, 60% active. AID 2780, 2010. shares compounds with TRPC6 inhibitor;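 active means membrane potential signal shifting up or down by more than 3 SD of buffer-only wells, on both duplicate plates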
HEK293 MPD ctr-2: parental HEK293 membrane potential modulation, confirmation, counter-screen for TRPC6 modulator project, cell-based | shares compounds with TRPC6 inhibitor | membrane potential dye fluorescence | membrane potential signal change, % at 10 µM | 2,400 tested, 51% active | AID 488924, 2010;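 active means membrane potential signal moves up or down beyond 5 SD from buffer-only wells, on both duplicate plates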
HEK293 MPD ctr 2-2: second counter-screen for TRPC6 modulators: effect in parental HEK293 cells; AID 488926; shares compounds with TRPC6 inhibitor; 2,400 tested, 14% active; inhibition, % at 10 µM; membrane potential dye fluorescence; after compound, maximal acetylcholine stimulation;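 active means membrane potential signal drops by more than 5 SD from the mean control signal, in both duplicate plates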;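 further: plate controls were acetylcholine ECmax control wells for no effect and buffer only wells for full effect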
TRPC4 ctr mod: TRPC4 modulation by TRPC6 hit compounds, confirmation, selectivity assay for TRPC6 modulator project, cell-based, HEK293 TRPC4/mu-opioid, membrane potential dye, mouse | shares compounds with TRPC6 inhibitor | 2,400 tested, 69% active | percent change from control (negative = decrease, positive = increase), % at 10 µM | membrane potential fluorescence;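 active means membrane potential signal moved up or down beyond 5 SD of buffer control wells, in both duplicate plates, actives on both sides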;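 further: plate controls were assay buffer wells for no effect and DAMGO maximal-effect wells for full effect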
TRPC4/MOR inh 2: second selectivity test of TRPC6 modulators against mouse TRPC4. AID 488928. HEK293 TRPC4/mu-opioid, membrane potential dye fluorescence; stimulated with maximal-effect DAMGO. 2,400 tested, 55% active. inhibition, % at 10 µM. shares compounds with TRPC6 inhibitor;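 active means drop in membrane potential signal beyond 5 SD of the control wells in both duplicate plates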;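 further: TRPC4 counter screen for TRPC6 hits run under conditions tuned for TRPC6 not TRPC4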
TRPC6 block conf: mouse TRPC6 channel inhibitors, confirmation, HEK293 cells, membrane potential dye, duplicate; inhibition, % at 10 µM; ACh-evoked depolarization; 3,300 tested, 43% active; shares compounds with TRPC6 inhibitor;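 active means fluorescence ratio falls more than 5 SD below the full-stimulation control mean, in both duplicate runs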;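 further: integrated fluorescence ratio of peak minus minimum over baseline after agonist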
TRPC6 act conf: mouse TRPC6 channel activators, confirmation, HEK293 cells, membrane potential dye, duplicate; shares compounds with TRPC6 inhibitor; HEK293-TRPC6 membrane potential dye fluorescence, FDSS; activation, % at 10 µM; 2,800 tested, 11% active;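 active means ratio signal rise beyond 5 SD above unstimulated control wells' mean, seen in both duplicate runs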;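 further: plate controls were buffer EC0 wells for no effect and acetylcholine ECmax response for full effect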
The depositor's hits bear a star; i = inactive; x = no result shown; + = active, no number; ! = a repeat was not active. The list is not random: actives were taken first. Their share in the collection is about 2.3%.

SMILES	TRPC4 potent	TRPC4 act	TRPC4 inh	TRPC6 inhibitor	TRPC6 activator	HEK293 MPD ctr-2	HEK293 MPD ctr 2-2	TRPC4 ctr mod	TRPC4/MOR inh 2	TRPC6 block conf	TRPC6 act conf	others
CCCCc1nc(N2CCNCC2)c(C#N)c2c1CSC(C)(C)C2	i	i	i	-7.8*	i	x	x	x	x	i	i	TRPC4 spec 2=44%*;TRPC4 spec=i;HEK293 MPD ctr 2-1=i;HEK293 MPD ctr-1=0.9%*
CC(C)(C#CC(=O)O)OOC(c1ccccc1)(c1ccccc1)c1ccccc1	i	i	i	i	i	x	x	x	x	x	x
C#CC[N+]1(C)[C@@H]2CC[C@H]1CC(OC(=O)C(CO)c1ccccc1)C2 (stereo not given in full)	i	i	i	-11*	i	x	x	x	x	94%*	i	TRPC4 spec 2=i;TRPC4 spec=i;HEK293 MPD ctr 2-1=-21%*;HEK293 MPD ctr-1=i
CN(C)CC#CCC(O)(c1ccccc1)C1CCCC1 (stereo not given)	i	i	i	i	i	x	x	x	x	x	x
CCc1ccc(N2C(=O)NC(=O)/C(=C\c3cc(C)n(-c4cc(C(=O)O)cc(C(=O)O)c4)c3C)C2=O)cc1	i	i	i	i	i	x	x	x	x	x	x
C=CCSc1nc2c(c(-c3ccsc3)c1C#N)CN(C)CC2	i	i	i	-10*	i	x	x	x	x	i	i	TRPC4 spec 2=i;TRPC4 spec=-18%*;HEK293 MPD ctr 2-1=i;HEK293 MPD ctr-1=-239%*
CCCCCSc1cc(OC)c(CCN)cc1OC	i	i	i	-6.5*	i	i	i	i	59%*	40%*	i
O=[N+]([O-])c1ccc2nc(N3CCNCC3)ccc2c1	i	i	i	-5*	i	-218%*	i	-38%*	42%*	i	i
N[C@@H](Cc1c[nH]c2ccccc12)c1nnc(SCc2ccc(Cl)cc2)o1	i	i	i	i	i	x	x	x	x	x	x
CC1=C(C(=O)OC(C)C)[C@]2(C(=O)N(CC(N)=O)c3ccccc32)C(C#N)=C(N)O1	i	i	i	i	i	x	x	x	x	x	x
CN1CCN(c2ccc([N+](=O)[O-])c(N3CCCCC3)c2)CC1	i	i	i	i	i	x	x	x	x	x	x
CC(NS(=O)(=O)OCC(Cl)(Cl)Cl)c1ccccc1 (stereo not given)	i	i	i	i	i	x	x	x	x	x	x
CC(C)N(Cc1ccco1)/N=C/c1c(O)n(Cc2ccccc2)c(=O)[nH]c1=O	i	i	i	i	i	x	x	x	x	x	x
O=[N+]([O-])c1ccc(N2CCCC2)cc1N/N=C1\CN2CCC1CC2	i	i	i	-5.2*	i	-248%*	74%*	-41%*	86%*	88%*	i
CN1CCN(c2ccc(NC(=O)Oc3ccccc3)cc2)CC1	i	i	i	i	i	x	x	x	x	x	x
COc1cccc(N(C(C)=O)C2=NCCCS2)c1	i	i	i	i	i	x	x	x	x	x	x
O=[N+]([O-])c1ccc(N2CCCC2)c2ncccc12	i	i	i	i	i	x	x	x	x	x	x
CC1(C(O)(C#CCN2CCCCC2)c2ccccc2)CCCC1 (stereo not given)	i	i	i	-7.1*	i	142%*	106%*	26%*	44%*	91%*	x
COc1cc2c(cc1OC)-c1c3c(cc4c1[C@@H](C2)N(C)CC4)OCO3	i	i	i	-8*	i	-194%*	76%*	-35%*	52%*	56%*	i
COc1ccc(Cc2c(O)[nH]c(=O)[nH]c2=O)c(OC)c1	i	i	i	i	16*	i	i	i	i	i	i
CC(=O)OCC[N+](C)(C)C	i	125*	i	-7.9*	15*!	133%*!	66%*!	44%*	i	70%*	124%*	TRPC4 spec 2=i;TRPC4 spec=37%*;HEK293 MPD ctr 2-1=i;HEK293 MPD ctr-1=4.2%*
COc1ccc(-c2cc(=NCCC(=O)O)c3cc(C)ccc3o2)cc1	i	i	i	i	i	x	x	x	x	x	x
CCCN1CCc2cccc3c2[C@H]1Cc1ccc(O)c(O)c1-3	i	i	i	-5.6*	i	i	i	i	37%*	i	i
O=C(c1ccc(Cl)cc1)C1CCCN(C2CCSCC2)C1 (stereo not given)	i	i	-5*	-7*	i	130%*	i	28%*	50%*	44%*	x
